Source: ChEMBL document CHEMBL1129428 (J Med Chem, 1996)

Assays:
[1] = test system: Mus musculus; assay: Compound was tested for toxicity after intraperitoneal injection into mice by using toxicity screen test after 4 hr; assay type: organism-based; details: in vivo, ip
Method in brief: (§1)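 Mice injected intraperitoneally at 30, 100 and 300 mg/kg and examined 0.5 and 4 h afterwards. Each entry is the minimum dose giving activity (MES protection, scPTZ protection, or rotorod failure for neurotoxicity) in half or more of the mice. Activity is called absent if nothing occurs at 300 mg/kg.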

[2] = test system: Mus musculus; assay: Toxicity after intraperitoneal injection into mice by using toxicity screen test after 0.5 hr; assay type: organism-based; details: in vivo, ip; method in brief: as §1
[3] = test system: Rattus norvegicus; assay: Compound was tested for anticonvulsant activity after Oral Administration into rat by using MES screen test after 4 hr; assay type: functional
Method in brief: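 Rats dosed orally, typically at 50 mg/kg first, then mostly 12.5 mg/kg (some compounds at 30 mg/kg), and tested by maximal electroshock. Four rats per compound, scored at 0.25, 0.5, 1, 2 and 4 h as the number of rats protected out of 4.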

[4] = test system: Mus musculus; assay: Anticonvulsant activity after intraperitoneal injection into mice by using MES screen test after 0.5 hr; assay type: functional
[5] = test system: Mus musculus; assay: Compound was tested for anticonvulsant activity after intraperitoneal injection into mice by using scPTZ screen test after 1 hr; assay type: functional; details: ip
Method in brief: (§2)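 Quantitative intraperitoneal mouse testing in the MES, scPTZ or rotorod neurotoxicity screens at the peak time given for each compound (0.25–2 h). ED50 or TD50 reported in mg/kg with 95% CI and slope (SE).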

[6] = test system: Mus musculus; assay: Anticonvulsant activity after intraperitoneal injection into mice measured in a maximal electroshock scree (MES) screen; assay type: functional
[7] = test system: Rattus norvegicus; assay: Compound was tested for anticonvulsant activity after Oral Administration into Rats by using MES screen test after 4h,dose 12.5 mg/kg; number of rats out of four which were protected; assay type: functional
Method in brief: (§3)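 Rats received the compound orally. […] Rats were tested in the MES screen at 0.25, 0.5, 1, 2 and 4 h. Each value is the number of rats protected out of 4. The test followed NINDS procedures.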

[8] = test system: Rattus norvegicus; assay: Compound was tested for anticonvulsant activity after Oral Administration into Rats by using MES screen test after 2h,dose 12.5 mg/kg; number of rats out of four which were protected; assay type: functional; method in brief: as §3
[9] = Protection index = TD50/ED50; assay type: ADME; details: read-out: PI
[10] = test system: Rattus norvegicus; assay: Compound was tested for anticonvulsant activity after Oral Administration into Rats by using MES screen test after 1h,dose 12.5 mg/kg; number of rats out of four which were protected; assay type: functional; method in brief: as §3
[11] = test system: Mus musculus; assay: Compound was tested for anticonvulsant activity after intraperitoneal injection into mice by using MES screen test after 4 hr; assay type: functional; details: ip; method in brief: as §1
[12] = test system: Rattus norvegicus; assay: Anticonvulsant activity after oral administration into rats; assay type: functional; parameters: concentration or dose not given beside the values
[13] = Compound was tested for toxicity after oral administration in rat by using neurotoxicity screen test after 0.25-24 hr; assay type: organism-based; details: in vivo
Method in brief: (§4)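 Rat neurotoxicity after oral dosing, observed at 0.25, 0.5, 1, 2, 4, 6, 8 and 24 h (8 h omitted for one compound).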

[14] = test system: Rattus norvegicus; assay: Compound was tested for anticonvulsant activity after Oral Administration into Rats by using MES screen test after 0.25h,dose 12.5 mg/kg; No activity was demonstarted; assay type: functional, organism-based; parameters: dose 12.5 mg/kg; method in brief: as §3
[15] = test system: Mus musculus; assay: Anticonvulsant activity after intraperitoneal injection into mice by using scPTZ screen test after 4 hr; assay type: functional
[16] = Compound was tested for toxicity after intraperitoneal injection into mice by using neurotoxicity screen test after 4 hr; assay type: organism-based; details: mouse, in vivo, ip; method in brief: as §1
[17] = test system: Rattus norvegicus; assay: Compound was tested for anticonvulsant activity after Oral Administration into Rats by using MES screen test after 2h,dose 12.50 mg/kg; number of rats out of four which were protected; assay type: functional; details: dose 12.5 mg/kg; method in brief: as §3
[18] = test system: Mus musculus; assay: Compound was tested for anticonvulsant activity after intraperitoneal injection into mice by using MES screen test after 0.5 hr; assay type: functional; details: ip; method in brief: as §1
[19] = test system: Rattus norvegicus; assay: Compound was tested for anticonvulsant activity after Oral Administration into Rats by using MES screen test after 1h,dose 12.50 mg/kg; number of rats out of four which were protected; assay type: functional; details: dose 12.5 mg/kg; method in brief: as §3
[20] = test system: Mus musculus; assay: Anticonvulsant activity after intraperitoneal injection into mice by using scPTZ screen after 0.5 hr; assay type: functional
[21] = test system: Rattus norvegicus; assay: Compound was tested for anticonvulsant activity after Oral Administration into Rats by using MES screen test after 0.5h,dose 12.50 mg/kg; number of rats out of four which were protected; assay type: functional; details: dose 12.5 mg/kg; method in brief: as §3
[22] = test system: Mus musculus; assay: Compound was tested for anticonvulsant activity after intraperitoneal injection into mice by using scPTZ screen test after 0.25 hr; assay type: functional; details: ip; method in brief: as §2
[23] = test system: Rattus norvegicus; assay: Compound was tested for anticonvulsant activity after Oral Administration into Rats by using MES screen test after 0.25h,dose 12.50 mg/kg; number of rats out of four which were protected; assay type: functional; details: dose 12.5 mg/kg; method in brief: as §3
[24] = test system: Rattus norvegicus; assay: Compound was tested for anticonvulsant activity after Oral Administration into Rats by using MES screen test after 4h,dose 12.50 mg/kg; number of rats out of four which were protected; assay type: functional; details: dose 12.5 mg/kg; method in brief: as §3
[25] = Compound was tested for toxicity after intraperitoneal injection into mice by using neurotoxicity screen test after 1 hr; assay type: organism-based; details: mouse, in vivo, ip; method in brief: as §2
[26] = test system: Rattus norvegicus; assay: Compound was tested for anticonvulsant activity after Oral Administration into Rats by using MES screen test after 1h,dose 12.5 mg/kg; No activity was demonstarted; assay type: functional, organism-based; parameters: dose 12.5 mg/kg; method in brief: as §3
[27] = test system: Rattus norvegicus; assay: Compound was tested for anticonvulsant activity after Oral Administration into Rats by using MES screen test after 0.5h,dose 12.5 mg/kg; No activity was demonstarted; assay type: functional, organism-based; parameters: dose 12.5 mg/kg; method in brief: as §3
[28] = Protection index = TD50/ED50 (MES); assay type: ADME, organism-based; details: rat, in vivo; read-out: PI
[29] = test system: Rattus norvegicus; assay: Compound was tested for anticonvulsant activity after Oral Administration into Rats by using MES screen test after 2h,dose 12.5 mg/kg; No activity was demonstarted; assay type: functional, organism-based; parameters: dose 12.5 mg/kg; method in brief: as §3
[30] = Compound was tested for toxicity after oral administration in rat by using neurotoxicity screen test after 2 hr; assay type: organism-based; details: in vivo; method in brief: as §4
[31] = test system: Mus musculus; assay: Compound was tested for anticonvulsant activity after intraperitoneal injection into mice by using MES screen test after 2 hr; assay type: functional; details: ip; method in brief: as §2
[32] = Compound was tested for toxicity after intraperitoneal injection into mice by using neurotoxicity screen test after 2 hr; assay type: organism-based; details: mouse, in vivo, ip; method in brief: as §2
[33] = Protection index = TD50/ED50 (MES); details: mouse, in vivo; read-out: PI
[34] = test system: Rattus norvegicus; assay: Compound was tested for anticonvulsant activity after Oral Administration into Rats by using MES screen test after 0.5h,dose 30 mg/kg; number of rats out of four which were protected; assay type: functional; method in brief: as §3
[35] = test system: Rattus norvegicus; assay: Compound was tested for anticonvulsant activity after Oral Administration into Rats by using MES screen test after 2h,dose 30 mg/kg; number of rats out of four which were protected; assay type: functional; method in brief: as §3
[36] = test system: Rattus norvegicus; assay: Compound was tested for anticonvulsant activity after Oral Administration into Rats by using MES screen test after 0.25h,dose 30 mg/kg; number of rats out of four which were protected; assay type: functional; method in brief: as §3
[37] = test system: Mus musculus; assay: Compound was tested for anticonvulsant activity after intraperitoneal injection into mice by using scPTZ screen test after 2 hr; assay type: functional; details: ip; method in brief: as §2
[38] = test system: Rattus norvegicus; assay: Compound was tested for anticonvulsant activity after Oral Administration into Rats by using MES screen test after 1h,dose 30 mg/kg; number of rats out of four which were protected; assay type: functional; method in brief: as §3
[39] = Compound was tested for toxicity after oral administration in rat by using neurotoxicity screen test after 4 hr; assay type: organism-based; details: in vivo; method in brief: as §4
[40] = test system: Rattus norvegicus; assay: Compound was tested for anticonvulsant activity after Oral Administration into Rats by using MES screen test after 4h,dose 30 mg/kg; number of rats out of four which were protected; assay type: functional; method in brief: as §3
[41] = Compound was tested for […] after intraperitoneal injection into mice by using neurotoxicity screen test after 2 hr; assay type: organism-based; details: mouse, in vivo, ip; method in brief: as §2

Structure (SMILES): CCC(C)c1ccc(Oc2ccc(/C=N\NC(N)=O)cc2)cc1 (configuration not stated)
- Dose [1]: 100 mg/kg
- Dose [2]: 300 mg/kg
- ED50 [3]: 3.21 mg/kg
- Dose [4]: 100 mg/kg
- ED50 [5]: 86.9 mg/kg
- Dose [6]: 30 mg/kg
- Activity [7]: 4
- Activity [8]: 3
- selectivity ratio [9]: 1.51
- Activity [10]: 2
- ED50 [11]: 13.4 mg/kg
- Activity [12]: 2
- TD50 [13]: > 322 mg/kg
- Activity [14]: No activity
- Dose [15]: 100 mg/kg
- TD50 at 4 h [16]: 131 mg/kg

Structure (SMILES): Cc1ccc(Oc2ccc(/C=N/NC(N)=O)cc2)c(C)c1
- Dose [1]: 100 mg/kg
- Activity [17]: 4
- Dose [2]: 300 mg/kg
- ED50 [18]: 4.6 mg/kg
- Dose [4]: 30 mg/kg
- Dose [6]: 30 mg/kg
- Activity [19]: 4
- Dose [20]: 30 mg/kg
- Activity [21]: 4
- ED50 [22]: 33.6 mg/kg
- Dose [15]: 30 mg/kg
- Activity [23]: 1
- Activity [24]: 4
- TD50 at 1 h [25]: 37 mg/kg

Structure (SMILES): CCCCOc1ccc(Oc2ccc(/C=N/NC(N)=O)cc2)cc1
- Dose [1]: 300 mg/kg
- Dose [2]: 300 mg/kg
- ED50 [3]: 45.8 mg/kg
- Activity [26]: No activity
- Dose [4]: 300 mg/kg
- Dose [6]: 100 mg/kg
- Activity [7]: 2
- Activity [27]: No activity
- Dose [20]: 300 mg/kg
- selectivity ratio [28]: > 2.18
- Activity [29]: No activity
- TD50 at 2 h [30]: > 100 mg/kg
- Activity [14]: No activity
- Dose [15]: 300 mg/kg

Structure (SMILES): C/C(=N/NC(N)=O)c1ccc(Oc2ccc(Cl)cc2)cc1
- Dose [1]: 100 mg/kg
- Dose [2]: 300 mg/kg
- ED50 [3]: 2.92 mg/kg
- ED50 [31]: 9.14 mg/kg
- Dose [4]: 30 mg/kg
- Dose [6]: 30 mg/kg
- TD50 at 2 h [32]: 76.5 mg/kg
- selectivity ratio [33]: 8.37
- selectivity ratio [9]: 2.23
- Activity [34]: 4
- Activity [35]: 4
- Dose [15]: 30 mg/kg
- Activity [36]: 3
- ED50 [37]: 34.4 mg/kg
- Activity [38]: 4
- TD50 at 4 h [39]: < 500 mg/kg
- Activity [40]: 4

Structure (SMILES): NC(=O)N/N=C/c1ccc(Oc2cc(F)cc(F)c2)cc1
- Dose [1]: 300 mg/kg
- Activity [17]: 4
- Dose [2]: 300 mg/kg
- ED50 [18]: 12.3 mg/kg
- Dose [4]: 30 mg/kg
- Dose [6]: 30 mg/kg
- Activity [19]: 4
- selectivity ratio [33]: 5.58
- Dose [20]: 100 mg/kg
- Activity [21]: 3
- Activity [23]: 1
- Activity [24]: 4
- TD50 at 1 h [25]: 68.8 mg/kg

Structure (SMILES): NC(=O)N/N=C/c1ccc(Oc2c(F)cccc2F)cc1
- Dose [1]: 300 mg/kg
- Dose [2]: 300 mg/kg
- ED50 [3]: 5.53 mg/kg
- Dose [4]: 30 mg/kg
- Dose [6]: 30 mg/kg
- TD50 at 2 h [41]: 125 mg/kg
- Activity [7]: 4
- Activity [8]: 4
- Dose [20]: 300 mg/kg
- TD50 at 2 h [30]: > 500 mg/kg
- Activity [12]: 2
- Activity [14]: No activity
- Dose [15]: 300 mg/kg
